Experiments:
CHIP = target: T1, CHIP (Homo sapiens, UniProt Q9UNE7); experiment: FP binding of C-terminal Hsp70/90 tracers to CHIP; conditions: pH 7.4, full-length CHIP
T1 sequence (Q9UNE7 1-303): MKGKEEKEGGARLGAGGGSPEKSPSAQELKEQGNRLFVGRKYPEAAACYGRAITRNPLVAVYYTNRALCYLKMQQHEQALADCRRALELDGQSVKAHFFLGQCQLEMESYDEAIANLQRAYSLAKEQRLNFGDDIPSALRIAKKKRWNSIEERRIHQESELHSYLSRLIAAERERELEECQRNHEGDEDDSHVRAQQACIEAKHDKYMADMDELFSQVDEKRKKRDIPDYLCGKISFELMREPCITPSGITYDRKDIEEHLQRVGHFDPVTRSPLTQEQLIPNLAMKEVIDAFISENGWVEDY

DnaJC7 = target: T2, DnaJC7 (Homo sapiens, UniProt Q99615); experiment: FP binding of C-terminal Hsp70/90 tracers to DnaJC7; conditions: pH 7.4, full-length DnaJC7
T2 sequence (Q99615 1-494): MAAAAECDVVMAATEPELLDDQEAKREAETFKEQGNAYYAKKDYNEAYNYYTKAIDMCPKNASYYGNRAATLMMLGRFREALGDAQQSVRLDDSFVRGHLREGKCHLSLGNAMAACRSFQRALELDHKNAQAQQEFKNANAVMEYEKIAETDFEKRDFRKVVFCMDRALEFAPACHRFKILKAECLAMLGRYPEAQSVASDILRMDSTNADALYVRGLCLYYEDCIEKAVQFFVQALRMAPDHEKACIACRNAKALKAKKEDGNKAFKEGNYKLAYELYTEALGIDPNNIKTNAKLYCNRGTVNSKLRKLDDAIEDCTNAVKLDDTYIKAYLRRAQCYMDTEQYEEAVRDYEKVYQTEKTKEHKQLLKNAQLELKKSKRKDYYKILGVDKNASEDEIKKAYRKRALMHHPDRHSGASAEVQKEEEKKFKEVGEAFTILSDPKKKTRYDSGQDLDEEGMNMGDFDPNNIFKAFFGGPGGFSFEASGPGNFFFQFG
How it was run: (§1)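 Full-length human protein, made in E. coli BL21(DE3) and Ni-NTA purified (DnaJC7 kept its His-tag; Hop and FKBP52 were TEV-cleaved and gel-filtered). Twofold dilutions (0–125 μM final) with 20 nM N-terminal 5-Fam-aminohexanoyl C-terminal Hsp70/90 peptide in 50 mM HEPES, 75 mM NaCl, 0.001% Triton X-100, pH 7.4. 30 min at RT, dark. FP (ex 485/em 530 nm) isotherms. ≥2 runs in triplicate, mean ± SEM.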

FKBP52 = target: T3, FKBP52 (Homo sapiens, UniProt Q02790); experiment: FP binding of C-terminal Hsp70/90 tracers to FKBP52; conditions: pH 7.4, full-length FKBP52
T3 sequence (Q02790 1-459): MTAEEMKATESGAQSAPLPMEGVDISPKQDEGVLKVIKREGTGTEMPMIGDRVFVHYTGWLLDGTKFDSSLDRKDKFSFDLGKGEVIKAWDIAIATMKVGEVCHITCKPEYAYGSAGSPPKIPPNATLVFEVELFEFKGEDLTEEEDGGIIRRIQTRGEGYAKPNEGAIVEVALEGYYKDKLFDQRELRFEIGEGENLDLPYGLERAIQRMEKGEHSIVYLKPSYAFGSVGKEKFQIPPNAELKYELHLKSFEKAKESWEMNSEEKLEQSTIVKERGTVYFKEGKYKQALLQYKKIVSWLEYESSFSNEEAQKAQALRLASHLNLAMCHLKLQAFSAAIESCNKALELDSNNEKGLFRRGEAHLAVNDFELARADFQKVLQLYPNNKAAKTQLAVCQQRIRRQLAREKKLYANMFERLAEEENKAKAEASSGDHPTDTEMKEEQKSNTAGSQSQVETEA
How it was run: as §1

FKBP51 = target: T4, FKBP51 (Homo sapiens, UniProt Q13451); experiment: FP binding of C-terminal Hsp70/90 tracers to FKBP51; conditions: pH 7.4, full-length FKBP51
T4 sequence (Q13451 1-457): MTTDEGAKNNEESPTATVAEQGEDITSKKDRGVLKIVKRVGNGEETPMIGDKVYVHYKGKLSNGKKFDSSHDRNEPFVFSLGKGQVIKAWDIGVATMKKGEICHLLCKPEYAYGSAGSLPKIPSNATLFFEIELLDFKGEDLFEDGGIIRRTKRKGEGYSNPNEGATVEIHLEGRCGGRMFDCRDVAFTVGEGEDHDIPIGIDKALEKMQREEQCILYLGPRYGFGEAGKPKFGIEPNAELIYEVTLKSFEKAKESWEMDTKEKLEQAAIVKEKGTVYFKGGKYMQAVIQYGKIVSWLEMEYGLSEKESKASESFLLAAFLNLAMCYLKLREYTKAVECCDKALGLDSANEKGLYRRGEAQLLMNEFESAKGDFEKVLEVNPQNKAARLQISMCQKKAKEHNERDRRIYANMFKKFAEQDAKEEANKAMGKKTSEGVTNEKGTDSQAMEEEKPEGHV

Hop = Hop (Homo sapiens, UniProt P31948); experiment: FP binding of C-terminal Hsp70/90 tracers to Hop
How it was run: as §1

Hop, sequence (P31948 whole entry): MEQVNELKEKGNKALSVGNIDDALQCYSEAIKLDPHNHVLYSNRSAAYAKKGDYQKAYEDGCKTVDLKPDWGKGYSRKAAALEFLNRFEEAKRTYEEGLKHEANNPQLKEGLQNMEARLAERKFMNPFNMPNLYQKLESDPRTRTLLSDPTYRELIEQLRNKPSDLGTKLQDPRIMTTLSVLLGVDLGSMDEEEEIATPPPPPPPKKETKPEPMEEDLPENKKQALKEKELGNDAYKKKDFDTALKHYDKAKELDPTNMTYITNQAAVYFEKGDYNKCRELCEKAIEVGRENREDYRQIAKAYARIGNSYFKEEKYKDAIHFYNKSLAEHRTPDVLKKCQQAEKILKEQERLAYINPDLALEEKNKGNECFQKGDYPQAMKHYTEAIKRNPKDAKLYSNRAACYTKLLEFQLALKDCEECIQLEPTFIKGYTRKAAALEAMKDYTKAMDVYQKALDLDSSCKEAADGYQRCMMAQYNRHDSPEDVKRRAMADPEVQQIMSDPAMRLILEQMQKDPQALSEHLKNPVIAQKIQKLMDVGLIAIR

decrease in affinity versus wt tracer (CHIP)	binding to DnaJC7 (in words) (DnaJC7)	binding to FKBP52 (in words) (FKBP52)	binding to FKBP51 (in words) (FKBP51)	enhanced binding versus wt tracer (Hop; pH 7.4, pseudophosphorylated tracer)	binding to CHIP (in words) (CHIP)	binding to Hop (in words) (Hop; pH 7.4, full-length Hop)	Substance
more than 8 fold	unaffected	unaffected	unaffected	~ 2 fold			Fam-DDTERMEEVD
	no affinity	no affinity	no affinity		no affinity	no affinity	Fam-DVEEM

From article PMC4714923 (Biochemistry, 2015)
